Activity calls are given as the source filed them. The calls are words filed in the database; no cut-off is given here.
How the values were obtained:
Histone deacetylase 1 [1] = molecular target: T1, Histone deacetylase 1 (Homo sapiens, UniProt Q13547); experiment: Inhibition of HDAC1 in human HeLa cells using Fluor-de-Lys as substrate after 15 mins by fluorescence assay; format: cell-based
DU-145 = experiment: Cytotoxicity against human DU145 cells assessed as inhibition of cell viability after 72 hrs by MTS assay; format: functional, cell-based; details: DU-145, 72 h
Procedure, shortened: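 DU-145 prostate carcinoma cells exposed to compound for 72 h; viability read by MTS assay. IC50 values are means of two experiments, each run in triplicate.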

Histone deacetylase = experiment: Inhibition of HDAC in human HeLa cells using Fluor-de-Lys as substrate after 15 mins by fluorescence assay; format: cell-based
[2] = molecular target: T2, Histone deacetylase 8 (Homo sapiens) (UniProt Q9BY41); experiment: Inhibition of HDAC8 in human HeLa cells using Fluor-de-Lys as substrate up to 10 uM after 15 mins by fluorescence assay; format: cell-based
T2 sequence (whole entry): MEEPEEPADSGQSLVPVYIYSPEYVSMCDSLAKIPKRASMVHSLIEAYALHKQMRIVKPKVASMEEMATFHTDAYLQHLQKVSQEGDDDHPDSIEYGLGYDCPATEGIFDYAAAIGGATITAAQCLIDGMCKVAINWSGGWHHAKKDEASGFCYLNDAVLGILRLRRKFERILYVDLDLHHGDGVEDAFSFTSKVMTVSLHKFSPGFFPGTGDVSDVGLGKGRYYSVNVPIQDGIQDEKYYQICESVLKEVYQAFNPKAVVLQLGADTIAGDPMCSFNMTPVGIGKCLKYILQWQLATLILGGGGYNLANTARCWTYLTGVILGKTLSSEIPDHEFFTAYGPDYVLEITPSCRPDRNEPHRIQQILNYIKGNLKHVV
Procedure, shortened: (§1)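 Run by a contract testing laboratory, duplicate wells at each concentration; values reported with standard error.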

[3] = molecular target: T3, Protein deacetylase HDAC6 (Homo sapiens, UniProt Q9UBN7); experiment: Inhibition of HDAC6 in human HeLa cells using Fluor-de-Lys as substrate after 15 mins by fluorescence assay; format: cell-based
T3 sequence (Q9UBN7 whole entry): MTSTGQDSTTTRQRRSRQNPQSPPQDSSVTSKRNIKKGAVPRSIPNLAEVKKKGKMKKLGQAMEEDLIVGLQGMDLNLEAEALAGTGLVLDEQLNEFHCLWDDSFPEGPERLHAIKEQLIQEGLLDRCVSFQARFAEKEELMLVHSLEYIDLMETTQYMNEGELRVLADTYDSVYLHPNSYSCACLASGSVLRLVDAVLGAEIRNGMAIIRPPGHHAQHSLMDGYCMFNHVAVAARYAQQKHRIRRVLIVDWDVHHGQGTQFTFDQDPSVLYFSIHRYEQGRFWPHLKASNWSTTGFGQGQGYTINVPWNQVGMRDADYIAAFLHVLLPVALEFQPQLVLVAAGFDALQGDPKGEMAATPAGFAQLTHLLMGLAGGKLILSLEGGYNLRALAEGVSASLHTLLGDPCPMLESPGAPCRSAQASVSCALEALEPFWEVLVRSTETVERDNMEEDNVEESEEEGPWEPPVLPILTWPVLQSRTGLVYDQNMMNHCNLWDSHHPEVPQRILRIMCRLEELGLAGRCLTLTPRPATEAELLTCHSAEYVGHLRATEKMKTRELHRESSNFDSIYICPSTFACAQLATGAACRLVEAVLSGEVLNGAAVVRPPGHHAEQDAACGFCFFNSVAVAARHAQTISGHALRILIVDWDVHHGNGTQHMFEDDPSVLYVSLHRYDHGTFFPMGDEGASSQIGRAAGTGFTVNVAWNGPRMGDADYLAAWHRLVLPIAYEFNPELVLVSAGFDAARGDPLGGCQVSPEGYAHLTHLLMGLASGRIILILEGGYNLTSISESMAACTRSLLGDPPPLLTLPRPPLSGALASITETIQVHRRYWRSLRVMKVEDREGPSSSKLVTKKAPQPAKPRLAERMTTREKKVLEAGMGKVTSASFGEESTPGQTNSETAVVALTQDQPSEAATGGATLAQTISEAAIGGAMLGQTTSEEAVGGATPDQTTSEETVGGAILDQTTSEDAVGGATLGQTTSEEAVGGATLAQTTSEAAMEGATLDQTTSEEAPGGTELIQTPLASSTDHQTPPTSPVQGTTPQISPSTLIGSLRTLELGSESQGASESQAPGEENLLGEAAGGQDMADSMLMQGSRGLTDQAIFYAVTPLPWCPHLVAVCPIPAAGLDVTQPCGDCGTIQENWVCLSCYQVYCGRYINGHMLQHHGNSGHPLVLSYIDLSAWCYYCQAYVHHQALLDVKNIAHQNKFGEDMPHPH

[4] = molecular target: T4, DNA topoisomerase 1 (Homo sapiens) (UniProt P11387); experiment: Inhibition of topoisomerase-1 (unknown origin) assessed as reduction of pBR322 plasmid DNA relaxation at 50 uM after 30 mins by agarose gel electrophoresis
T4 sequence (whole entry): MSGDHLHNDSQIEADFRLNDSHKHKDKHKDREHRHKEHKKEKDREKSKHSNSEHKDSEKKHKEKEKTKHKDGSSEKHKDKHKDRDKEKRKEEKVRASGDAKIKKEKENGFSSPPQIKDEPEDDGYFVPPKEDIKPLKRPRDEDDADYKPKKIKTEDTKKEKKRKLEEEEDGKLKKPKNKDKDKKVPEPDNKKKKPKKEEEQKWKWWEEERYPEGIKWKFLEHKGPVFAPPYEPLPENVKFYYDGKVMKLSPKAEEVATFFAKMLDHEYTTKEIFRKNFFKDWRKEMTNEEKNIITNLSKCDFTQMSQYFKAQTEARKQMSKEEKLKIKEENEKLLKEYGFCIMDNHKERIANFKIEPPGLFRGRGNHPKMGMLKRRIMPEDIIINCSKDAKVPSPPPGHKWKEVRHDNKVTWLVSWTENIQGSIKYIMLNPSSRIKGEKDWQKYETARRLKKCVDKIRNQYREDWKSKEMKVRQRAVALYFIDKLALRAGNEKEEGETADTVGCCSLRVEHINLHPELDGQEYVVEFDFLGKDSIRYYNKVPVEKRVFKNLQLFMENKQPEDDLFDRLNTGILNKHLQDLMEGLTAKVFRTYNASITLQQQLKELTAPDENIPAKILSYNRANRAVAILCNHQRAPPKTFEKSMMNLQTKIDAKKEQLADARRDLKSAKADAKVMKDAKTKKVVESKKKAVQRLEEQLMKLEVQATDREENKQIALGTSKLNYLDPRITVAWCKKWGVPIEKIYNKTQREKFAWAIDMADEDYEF
Procedure, shortened: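 Supercoiled pBR322 plasmid incubated with Topo I, test agents at 50 μM, SN-38 as positive control. Reactions stopped with SDS, run on agarose gel, DNA stained with a nucleic acid dye; relaxation judged by band migration.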

[5] = molecular target: T5, Histone deacetylase (Homo sapiens) (UniProt Q13547+O15379+Q9UBN7+Q92769+Q9UQL6+Q8WUI4+Q9BY41+Q96DB2+P56524+Q9UKV0+Q969S8); experiment: Inhibition of HDAC in human DU145 cells assessed as upregulation of p21waf1 expression after 24 hrs by Western blot analysis; format: cell-based; details: DU-145
Procedure, shortened: (§2)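 DU-145 cells treated for 24 h at 2.5 and 5.0 μM (SAHA, conjugates) or 0.1 and 0.5 μM (SN-38); lysates immunoblotted for p21waf1, with actin as loading control.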

Histone deacetylase 8 = molecular target: T6, Histone deacetylase 8 (Homo sapiens, UniProt Q9BY41); experiment: Inhibition of HDAC8 in human HeLa cells using Fluor-de-Lys as substrate after 15 mins by fluorescence assay; format: cell-based
T6 sequence (Q9BY41 whole entry): T2 sequence (whole entry)

Histone deacetylase 1 [6] = molecular target: T1, Histone deacetylase 1; experiment: Inhibition of HDAC1 in human HeLa cells using Fluor-de-Lys as substrate up to 10 uM after 15 mins by fluorescence assay; format: cell-based; procedure, shortened: as §1
[7] = molecular target: T5, Histone deacetylase (Homo sapiens); experiment: Inhibition of HDAC in human HeLa cells using Fluor-de-Lys as substrate up to 10 uM after 15 mins by fluorescence assay; format: cell-based
Procedure, shortened: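 Enzyme source is HeLa cell nuclear extract with a fluorogenic substrate; fluorescence read near 460 nm. Compound-only wells without enzyme give background (camptothecin emits at 434 nm), which is subtracted. Each value from three independent experiments.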

[8] = molecular target: T5, Histone deacetylase (Homo sapiens); experiment: Inhibition of HDAC in human DU145 cells assessed as upregulation of p21waf1 expression at 0.1 to 0.5 uM after 24 hrs by Western blot analysis; format: cell-based; details: DU-145; procedure, shortened: as §2

T1 sequence (Q13547 whole entry): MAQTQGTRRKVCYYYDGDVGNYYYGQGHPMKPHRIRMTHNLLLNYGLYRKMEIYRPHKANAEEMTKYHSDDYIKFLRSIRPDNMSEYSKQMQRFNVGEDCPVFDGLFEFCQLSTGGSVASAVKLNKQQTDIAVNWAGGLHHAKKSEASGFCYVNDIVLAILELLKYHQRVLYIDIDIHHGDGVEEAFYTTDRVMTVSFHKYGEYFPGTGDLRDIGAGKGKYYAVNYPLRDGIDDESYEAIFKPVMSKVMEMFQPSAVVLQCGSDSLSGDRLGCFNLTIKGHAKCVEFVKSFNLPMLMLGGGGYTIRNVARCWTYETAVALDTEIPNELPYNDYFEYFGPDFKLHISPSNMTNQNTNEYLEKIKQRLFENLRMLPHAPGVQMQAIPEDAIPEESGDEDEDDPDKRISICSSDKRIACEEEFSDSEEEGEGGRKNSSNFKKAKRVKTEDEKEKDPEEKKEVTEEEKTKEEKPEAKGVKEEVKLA

CCc1c2c(nc3ccc(OCc4cn(CCCCCCC(=O)NO)nn4)cc13)-c1cc3c(c(=O)n1C2)COC(=O)[C@]3(O)CC
IC50 (Histone deacetylase 1 [1]): 50 nM | IC50 (DU-145): 3110 nM | IC50 (Histone deacetylase): 64.65 nM | inhibition [2]: inactive | IC50 [3]: 36 nM | Topo I inhibition (active/inactive) [4]: Active

CCc1c2c(nc3ccc(OCc4cn(CCCCCC(=O)NO)nn4)cc13)-c1cc3c(c(=O)n1C2)COC(=O)[C@]3(O)CC
inhibition [5]: Dose-dependent effect | IC50 (Histone deacetylase 1 [1]): 129 nM | IC50 (DU-145): 2050 nM | IC50 (Histone deacetylase): 120.7 nM | inhibition [2]: inactive | IC50 [3]: 42 nM | Topo I inhibition (active/inactive) [4]: Active

CCc1c2c(nc3ccc(OCc4cn(CCCCC(=O)NO)nn4)cc13)-c1cc3c(c(=O)n1C2)COC(=O)[C@]3(O)CC
IC50 (DU-145): 4250 nM | IC50 (Histone deacetylase): 155.4 nM | Topo I inhibition (active/inactive) [4]: Active

CC[C@@]1(O)C(=O)OCc2c1cc1n(c2=O)Cc2cc3cc(OCc4cn(CCCCCC(=O)NO)nn4)ccc3nc2-1
inhibition [5]: Dose-dependent effect | IC50 (DU-145): 1950 nM | IC50 (Histone deacetylase): 112.2 nM | Topo I inhibition (active/inactive) [4]: Active

CCc1c2c(nc3ccc(OCc4cn(CCCC(=O)NO)nn4)cc13)-c1cc3c(c(=O)n1C2)COC(=O)[C@]3(O)CC
IC50 (DU-145): 6270 nM | IC50 (Histone deacetylase 8): 1730 nM | inhibition (Histone deacetylase 1 [6]): inactive | IC50 [3]: 85 nM | Topo I inhibition (active/inactive) [4]: Active | inhibition [7]: inactive

CC[C@@]1(O)C(=O)OCc2c1cc1n(c2=O)Cc2cc3cc(OCc4cn(CCCCC(=O)NO)nn4)ccc3nc2-1
IC50 (Histone deacetylase 1 [1]): 116 nM | IC50 (DU-145): 2500 nM | IC50 (Histone deacetylase): 144.5 nM | inhibition [2]: inactive | IC50 [3]: 260 nM | Topo I inhibition (active/inactive) [4]: Active

CCc1c2c(nc3ccc(O)cc13)-c1cc3c(c(=O)n1C2)COC(=O)[C@]3(O)CC [7-ETHYL-10-HYDROXYCAMPTOTHECIN]
IC50 (DU-145): 110 nM | inhibition [8]: Active | inhibition [7]: inactive

CC[C@@]1(O)C(=O)OCc2c1cc1n(c2=O)Cc2cc3cc(OCc4cn(CCCCCCC(=O)NO)nn4)ccc3nc2-1
IC50 (Histone deacetylase 1 [1]): 37 nM | IC50 (DU-145): 2030 nM | IC50 (Histone deacetylase 8): 1050 nM | IC50 (Histone deacetylase): 56.2 nM | IC50 [3]: 81 nM | Topo I inhibition (active/inactive) [4]: Active

CCc1c2c(nc3ccc(OCc4cn(CCCCCCCC(=O)NO)nn4)cc13)-c1cc3c(c(=O)n1C2)COC(=O)[C@]3(O)CC
IC50 (Histone deacetylase 1 [1]): 369 nM | IC50 (DU-145): 3510 nM | IC50 (Histone deacetylase 8): 2600 nM | IC50 (Histone deacetylase): 212.3 nM | IC50 [3]: 75 nM | Topo I inhibition (active/inactive) [4]: Active

Source: ChEMBL document CHEMBL2384964, “Dual-acting histone deacetylase-topoisomerase I inhibitors” (Bioorg Med Chem Lett, 2013)
